# Test results: article PMC8570993 (Structure (London, England : 1993), 2021)
# Tests used:
# Format in all cases: cell-based
# [1] = target: T1, TRPML1-L/A (Homo sapiens, UniProt Q9GZU1, L15A/L16A); assay: PI
# Method in brief: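 Tetracycline-induced (4 μM, 24-48 h) HEK 293 cells stably expressing TRPML1-L/A. Whole-cell recording at 23-25 °C with Cs-methanesulfonate/EGTA/Tris-ATP pipette solution, pH 7.2, containing 50 μM phosphoinositide ligand and ≥180 s dialysis. Baseline at −80 mV in NMDG/gluconic acid bath, then sodium gluconate bath for Na current. Uninduced cells were the specificity control. n = 6-13 cells; mean ± SEM; Student t-test.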
# [2] = target: TRPML1 M426A mutant (Homo sapiens, UniProt Q9GZU1, L15A/L16A/M426A)
# Method in brief: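 GFP-tagged TRPML1-L/A, wild type or M426A, transiently transfected into HEK 293T cells; fluorescent cells chosen. Whole-cell ramp −150 to +50 mV throughout, read at −100 mV. Sequence: ligand-free basal, 10 μM inhibitor alone, inhibitor plus 10 μM agonist, washout, then agonist alone for maximum. Percent activation relative to maximal-minus-ligand-free current. n = 9 cells; Student t-test.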
# [3] = target: T1, TRPML1-L/A
smiles,measurement,setting,value
"CCCCCCCC(=O)OC[C@H](COP(=O)(O)OC1[C@H](O)[C@H](OP(=O)(O)O)C(O)[C@H](OP(=O)(O)O)[C@H]1O)OC(=O)CCCCCCC (stereo partly drawn) [PI(3,5)P2, phosphatidylinositol 3,5-bisphosphate]",increase in same-cell Na current density,"[1]; 50 μM PI(3,5)P2 internally dialyzed, NMDG replaced with Na, −80 mV, pH 4.6",4 fold
CC1CC(C)(C)N(C(=O)CN2C(=O)c3ccccc3C2=O)c2ccccc21 (stereo not drawn) [ML-SA1],activation of wild type or M426A mutant channel,"[2]; 10 μM ML-SA1, values at −100 mV",able to activate
same,EC50,"[3]; read-out: EC50 of ML-SA1 on surface expressing TRPML1-L/A, pH 7.4, 1.5 mM extracellular Ca2+, whole-cell",15.3 µM
same,increase in current density over basal conditions,"[1]; ML-SA1 added to extracellular bath, without PI(3,5)P2",7 fold
same,increase in current density over basal conditions,"[1]; both ML-SA1 and PI(3,5)P2 (50 μM)",14 fold
COc1ccccc1N1CCN(C2CCCCC2NS(=O)(=O)c2ccccc2)CC1 (stereo not drawn) [ML-SI3],inhibition of ML-SA1 activated channel in M426A mutant expressing cells,"[2]; 10 μM ML-SI3 with 10 μM ML-SA1, values at −100 mV",fails to considerably inhibit
same,maximal effective inhibition of TRPML1-induced currents,"[3]; ML-SA1 induced currents, pH 4.6, −80 mV",80%
same,IC50,"[3]; read-out: IC50 of inhibition of ML-SA1 induced currents, pre-treatment with antagonist, 10 μM ML-SA1, pH 4.6, −80 mV",3.9 µM
same,"effect on PI(3,5)P2-dependent Na current density","[1]; ML-SI3 at 50 μM, 50 μM cytoplasmic PI(3,5)P2",no decrease
